Values after ≈ are worked out from the molar mass of the structure shown. Active and inactive are the calls of the source. The calls are words filed in the database; no cut-off is given here.
Experiments:
[1] = Solubility of the compound in pH 7.1 buffer measured after 24 hrs; type: physicochemical
[2] = Ratio of solubility of the compound in pH 7.1 buffer measured after 24 hrs to IC50 for antagonist activity at recombinant human TAS2R8 expressed in cells co-expressing Galpha16gust44 assessed as inhibition of andrographolide-induced intracellular calcium level; type: cell-based
[3] = Stability of the compound in pH 7.1 buffer assessed as parent compound remaining measured after 24 hrs at 100 degC; type: physicochemical; conditions: read-out: Stability
[4] = biological target: T1, Taste receptor type 2 member 1 (Homo sapiens) (UniProt Q9NYW7); test: Antagonist activity at recombinant human TAS2R1 transiently expressed in HEK293T co-expressing Galpha16gust44 assessed as inhibition of picric acid-induced intracellular calcium level by measuring remaining activity at 25 uM by fluo-4AM dye based FLIPR assay relative to control; type: functional, cell-based
T1 sequence (whole entry): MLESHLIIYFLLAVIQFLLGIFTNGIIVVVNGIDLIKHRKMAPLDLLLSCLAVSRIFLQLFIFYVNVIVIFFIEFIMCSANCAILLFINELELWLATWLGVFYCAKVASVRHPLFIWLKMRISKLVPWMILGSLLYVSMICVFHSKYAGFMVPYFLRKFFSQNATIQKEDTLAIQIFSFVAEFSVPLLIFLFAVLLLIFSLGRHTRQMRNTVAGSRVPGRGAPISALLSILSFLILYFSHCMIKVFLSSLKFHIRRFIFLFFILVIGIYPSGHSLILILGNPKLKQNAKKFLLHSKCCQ

[5] = biological target: Taste receptor type 2 member 3 (Homo sapiens) (UniProt Q9NYW6); test: Antagonist activity at recombinant human TAS2R3 transiently expressed in HEK293T co-expressing Galpha16gust44 assessed as inhibition of chloroquine-induced intracellular calcium level by measuring remaining activity at 25 uM by fluo-4AM dye based FLIPR assay relative to control; type: functional, cell-based
[6] = biological target: Taste receptor type 2 member 7 (Homo sapiens) (UniProt Q9NYW3); test: Antagonist activity at recombinant human TAS2R7 transiently expressed in HEK293T co-expressing Galpha16gust44 assessed as inhibition of chloroquine-induced intracellular calcium level by measuring remaining activity at 25 uM by fluo-4AM dye based FLIPR assay relative to control; type: functional, cell-based
[7] = biological target: T2, Taste receptor type 2 member 8 (Homo sapiens) (UniProt Q9NYW2); test: Antagonist activity at recombinant human TAS2R8 transiently expressed in HEK293T co-expressing Galpha16gust44 assessed as inhibition of andrographolide-induced intracellular calcium level by measuring remaining activity at 25 uM by fluo-4AM dye based FLIPR assay relative to control; type: functional, cell-based
T2 sequence (whole entry): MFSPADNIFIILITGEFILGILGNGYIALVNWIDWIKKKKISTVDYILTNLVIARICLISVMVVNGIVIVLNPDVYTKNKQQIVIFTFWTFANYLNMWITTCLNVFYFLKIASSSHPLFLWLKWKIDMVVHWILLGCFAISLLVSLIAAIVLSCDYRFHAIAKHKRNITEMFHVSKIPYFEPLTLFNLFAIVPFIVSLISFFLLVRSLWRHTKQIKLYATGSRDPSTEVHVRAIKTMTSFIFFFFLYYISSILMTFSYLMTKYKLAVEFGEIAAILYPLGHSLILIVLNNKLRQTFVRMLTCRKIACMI

[8] = biological target: Taste receptor type 2 member 9 (Homo sapiens) (UniProt Q9NYW1); test: Antagonist activity at recombinant human TAS2R9 transiently expressed in HEK293T co-expressing Galpha16gust44 assessed as inhibition of ofloxacin-induced intracellular calcium level by measuring remaining activity at 25 uM by fluo-4AM dye based FLIPR assay relative to control; type: functional, cell-based
[9] = biological target: Taste receptor type 2 member 13 (Homo sapiens) (UniProt Q9NYV9); test: Antagonist activity at recombinant human TAS2R13 transiently expressed in HEK293T co-expressing Galpha16gust44 assessed as inhibition of oxyphenonium-induced intracellular calcium level by measuring remaining activity at 25 uM by fluo-4AM dye based FLIPR assay relative to control; type: functional, cell-based
[10] = biological target: T3, Taste receptor type 2 member 14 (Homo sapiens) (UniProt Q9NYV8); test: Antagonist activity at recombinant human TAS2R14 transiently expressed in HEK293T co-expressing Galpha16gust44 assessed as inhibition of aristolochic acid-induced intracellular calcium level by measuring remaining activity at 25 uM by fluo-4AM dye based FLIPR assay relative to control; type: functional, cell-based
T3 sequence (whole entry): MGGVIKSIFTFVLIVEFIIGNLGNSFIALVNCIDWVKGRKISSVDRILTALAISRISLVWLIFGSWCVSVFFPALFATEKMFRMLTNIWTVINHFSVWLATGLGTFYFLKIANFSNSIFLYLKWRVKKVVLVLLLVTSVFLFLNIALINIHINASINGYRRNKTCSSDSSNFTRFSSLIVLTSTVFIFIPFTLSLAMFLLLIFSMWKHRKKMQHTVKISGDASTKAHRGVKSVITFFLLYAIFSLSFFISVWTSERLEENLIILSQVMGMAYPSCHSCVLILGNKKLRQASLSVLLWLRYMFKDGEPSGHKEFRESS

[11] = biological target: Taste receptor type 2 member 16 (Homo sapiens) (UniProt Q9NYV7); test: Antagonist activity at recombinant human TAS2R16 transiently expressed in HEK293T co-expressing Galpha16gust44 assessed as inhibition of salicin-induced intracellular calcium level by measuring remaining activity at 25 uM by fluo-4AM dye based FLIPR assay relative to control; type: functional, cell-based
[12] = biological target: Taste receptor type 2 member 39 (Homo sapiens) (UniProt P59534); test: Antagonist activity at recombinant human TAS2R39 transiently expressed in HEK293T co-expressing Galpha16gust44 assessed as inhibition of ranitidine-induced intracellular calcium level by measuring remaining activity at 25 uM by fluo-4AM dye based FLIPR assay relative to control; type: functional, cell-based
[13] = biological target: Taste receptor type 2 member 41 (Homo sapiens) (UniProt P59536); test: Antagonist activity at recombinant human TAS2R41 transiently expressed in HEK293T co-expressing Galpha16gust44 assessed as inhibition of picric acid-induced intracellular calcium level by measuring remaining activity at 25 uM by fluo-4AM dye based FLIPR assay relative to control; type: functional, cell-based
[14] = biological target: Taste receptor type 2 member 43 (Homo sapiens) (UniProt P59537); test: Antagonist activity at recombinant human TAS2R43 transiently expressed in HEK293T co-expressing Galpha16gust44 assessed as inhibition of aristolochic acid-induced intracellular calcium level by measuring remaining activity at 25 uM by fluo-4AM dye based FLIPR assay relative to control; type: functional, cell-based
[15] = biological target: Taste receptor type 2 member 50 (Homo sapiens) (UniProt P59544); test: Antagonist activity at recombinant human TAS2R50 transiently expressed in HEK293T co-expressing Galpha16gust44 assessed as inhibition of andrographolide-induced intracellular calcium level by measuring remaining activity at 25 uM by fluo-4AM dye based FLIPR assay relative to control; type: functional, cell-based
[16] = test system: Homo sapiens; test: In vivo antagonist activity at TAS2R8 in human assessed as reduction in coffee-inudced bitterness at 5 uM by 2-AFC test; type: functional
Procedure, shortened: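 Paired coffee test: 1.5× coffee with milk versus same with 5 μM compound added from ethanol stock; trained panelists chose the more bitter sample; 17 panelists × 3 replicates (51 responses).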

Sequence of Taste receptor type 2 member 39 (Homo sapiens) (P59534 whole entry): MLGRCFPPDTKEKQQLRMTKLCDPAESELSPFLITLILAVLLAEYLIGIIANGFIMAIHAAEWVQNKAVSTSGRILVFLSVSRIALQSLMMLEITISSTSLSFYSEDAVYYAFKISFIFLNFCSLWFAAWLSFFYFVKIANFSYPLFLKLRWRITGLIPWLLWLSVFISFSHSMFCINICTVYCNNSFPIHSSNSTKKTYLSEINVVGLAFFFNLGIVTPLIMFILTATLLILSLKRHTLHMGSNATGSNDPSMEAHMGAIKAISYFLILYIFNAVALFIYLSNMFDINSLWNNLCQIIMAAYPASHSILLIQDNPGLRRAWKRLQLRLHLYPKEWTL
Sequence of Taste receptor type 2 member 43 (Homo sapiens) (P59537 whole entry): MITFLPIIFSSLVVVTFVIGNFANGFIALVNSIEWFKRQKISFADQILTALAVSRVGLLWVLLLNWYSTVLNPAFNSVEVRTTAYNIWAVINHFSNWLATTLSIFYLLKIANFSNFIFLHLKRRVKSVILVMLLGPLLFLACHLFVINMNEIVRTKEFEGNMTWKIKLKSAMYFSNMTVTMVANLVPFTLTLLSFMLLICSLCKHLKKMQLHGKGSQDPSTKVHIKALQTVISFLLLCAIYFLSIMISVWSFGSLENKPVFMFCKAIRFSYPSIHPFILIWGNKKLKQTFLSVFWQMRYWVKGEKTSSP
Sequence of Taste receptor type 2 member 13 (Homo sapiens) (Q9NYV9 whole entry): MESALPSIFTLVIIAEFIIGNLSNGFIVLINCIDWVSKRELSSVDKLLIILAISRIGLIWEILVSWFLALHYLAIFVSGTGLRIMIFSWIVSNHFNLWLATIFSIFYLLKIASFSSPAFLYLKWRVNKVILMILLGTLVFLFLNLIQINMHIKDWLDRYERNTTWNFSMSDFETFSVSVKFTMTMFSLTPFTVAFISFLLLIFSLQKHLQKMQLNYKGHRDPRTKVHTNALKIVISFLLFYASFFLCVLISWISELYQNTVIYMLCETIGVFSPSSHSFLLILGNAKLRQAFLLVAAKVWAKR
Sequence of Taste receptor type 2 member 3 (Homo sapiens) (Q9NYW6 whole entry): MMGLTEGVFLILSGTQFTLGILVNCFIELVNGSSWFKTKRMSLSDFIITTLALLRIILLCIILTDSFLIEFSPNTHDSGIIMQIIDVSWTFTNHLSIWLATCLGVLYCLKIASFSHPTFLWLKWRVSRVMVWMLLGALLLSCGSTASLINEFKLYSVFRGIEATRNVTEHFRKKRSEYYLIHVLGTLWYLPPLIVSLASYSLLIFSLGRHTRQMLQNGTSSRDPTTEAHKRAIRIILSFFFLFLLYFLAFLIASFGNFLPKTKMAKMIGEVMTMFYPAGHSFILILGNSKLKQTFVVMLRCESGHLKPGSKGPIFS
Sequence of Taste receptor type 2 member 7 (Homo sapiens) (Q9NYW3 whole entry): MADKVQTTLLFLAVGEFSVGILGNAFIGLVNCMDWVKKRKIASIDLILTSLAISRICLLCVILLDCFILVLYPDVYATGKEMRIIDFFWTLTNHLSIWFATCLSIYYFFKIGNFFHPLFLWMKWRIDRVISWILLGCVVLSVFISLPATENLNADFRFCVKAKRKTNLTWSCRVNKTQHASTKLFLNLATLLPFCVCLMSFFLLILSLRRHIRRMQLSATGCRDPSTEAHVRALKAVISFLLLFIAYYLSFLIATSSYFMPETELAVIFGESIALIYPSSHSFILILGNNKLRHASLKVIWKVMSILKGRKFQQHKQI
Sequence of Taste receptor type 2 member 50 (Homo sapiens) (P59544 whole entry): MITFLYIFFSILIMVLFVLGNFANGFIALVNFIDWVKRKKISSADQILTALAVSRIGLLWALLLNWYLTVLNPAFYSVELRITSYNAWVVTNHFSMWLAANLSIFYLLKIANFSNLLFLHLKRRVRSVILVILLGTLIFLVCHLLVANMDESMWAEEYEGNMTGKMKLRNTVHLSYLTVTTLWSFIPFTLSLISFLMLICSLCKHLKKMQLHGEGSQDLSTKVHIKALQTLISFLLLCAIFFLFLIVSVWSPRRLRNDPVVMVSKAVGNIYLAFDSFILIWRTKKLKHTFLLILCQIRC
Sequence of Taste receptor type 2 member 41 (Homo sapiens) (P59536 whole entry): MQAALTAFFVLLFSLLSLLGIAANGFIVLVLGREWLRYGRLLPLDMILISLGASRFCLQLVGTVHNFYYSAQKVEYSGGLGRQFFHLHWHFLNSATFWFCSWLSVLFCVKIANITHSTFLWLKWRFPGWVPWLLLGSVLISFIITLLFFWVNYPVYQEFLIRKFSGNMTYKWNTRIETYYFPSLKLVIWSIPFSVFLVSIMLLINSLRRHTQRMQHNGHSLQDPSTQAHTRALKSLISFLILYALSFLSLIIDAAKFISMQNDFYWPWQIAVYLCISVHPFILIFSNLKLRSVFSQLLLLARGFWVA
Sequence of Taste receptor type 2 member 9 (Homo sapiens) (Q9NYW1 whole entry): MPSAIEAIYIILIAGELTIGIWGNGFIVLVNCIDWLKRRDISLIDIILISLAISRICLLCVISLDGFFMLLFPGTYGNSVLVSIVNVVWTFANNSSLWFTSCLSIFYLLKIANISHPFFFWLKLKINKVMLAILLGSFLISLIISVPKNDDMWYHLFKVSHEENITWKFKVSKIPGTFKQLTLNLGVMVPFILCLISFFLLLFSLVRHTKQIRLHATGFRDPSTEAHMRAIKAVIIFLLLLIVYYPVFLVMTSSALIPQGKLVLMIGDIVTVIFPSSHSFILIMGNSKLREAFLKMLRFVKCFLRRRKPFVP
Sequence of Taste receptor type 2 member 16 (Homo sapiens) (Q9NYV7 whole entry): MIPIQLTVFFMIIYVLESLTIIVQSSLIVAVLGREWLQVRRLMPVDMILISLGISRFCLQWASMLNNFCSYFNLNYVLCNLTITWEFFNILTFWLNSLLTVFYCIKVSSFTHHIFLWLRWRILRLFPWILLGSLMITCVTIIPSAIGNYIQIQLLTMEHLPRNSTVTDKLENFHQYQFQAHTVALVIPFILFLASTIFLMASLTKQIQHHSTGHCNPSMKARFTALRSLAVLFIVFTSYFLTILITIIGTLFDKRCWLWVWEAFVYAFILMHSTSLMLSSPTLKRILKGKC

Row | SMILES | solubility at 24 h [1] [µM] | Ratio [2] | remaining at 24 h [3] [%] | Activity [4] [%] | Activity [5] [%] | Activity [6] [%] | Activity [7] [%] | Activity [8] [%] | Activity [9] [%] | Activity [10] [%] | Activity [11] [%] | Activity [12] [%] | Activity [13] [%] | Activity [14] [%] | Activity [15] [%] | Activity [16]
1 | Cc1noc(C)c1Cn1cc(N2C(=O)N(Cc3cccc(O)c3)C(C)(C)C2=O)cn1 | 72 (≈ 29.5 µg/mL) | 1290 | > 99 | 97 | 72 | 92 | 7 | 98 | 95 | 97 | 88 | 150 | 133 | 88 | 91 | Active
2 | Cc1noc(C)c1Cn1cc(N2C(=O)CN(Cc3cccc(O)c3)C2=O)cn1 | 244 (≈ 93.1 µg/mL) | 11600 | 55 | 119 | 103 | 93 | 13 | 106 | 127 | 124 | 98 | 74 | 99 | 84 | 99 | >78%
